Source: ChEMBL document CHEMBL5316281, “Trojan Horse Siderophore Conjugates Induce Pseudomonas aeruginosa Suicide and Qualify the TonB Protein as a Novel Antibiotic Target” (2023)
The source made the active and inactive calls. The calls are words filed in the database; no cut-off is given here. Where a SMILES comes first, the peptide text is derived from it. [ ]: non-standard residue; d: D form. The star is where a group is joined. X6 = CC(=O)Oc1cccc(C(=O)NCc2cc(CNC(=O)c3cccc(OC(C)=O)c3OC(C)=O)c(NC(=O)CCCc3cn(CCOCCOCCOCCOCCOCCOCCOCCOCCNC(=O)COCC(=O)*)nn3)c(CNC(=O)c3cccc(OC(C)=O)c3OC(C)=O)c2)c1OC(C)=O; X1 = O=C(COCC(=O)*)NCCOCCOCCOCCOCCOCCOCCOCCOCCn1cc(CCCC(=O)Nc2c(CNC(=O)c3cccc(O)c3O)cc(CNC(=O)c3cccc(O)c3O)cc2CNC(=O)c2cccc(O)c2O)nn1; X5 = O=C(CCSSCCC(=O)*)NCCOCCOCCOCCOCCOCCn1cc(CCCC(=O)Nc2c(CNC(=O)c3cccc(O)c3O)cc(CNC(=O)c3cccc(O)c3O)cc2CNC(=O)c2cccc(O)c2O)nn1; Benzoyl(2,3-diOH) = O=C(c1cccc(O)c1O)*

Tests used:
Pseudomonas aeruginosa [1] = assay: Antimicrobial activity against Pseudomonas aeruginosa PAO1 assessed as inhibition of bacterial growth in presence of iron-depleted CAA medium; format: functional, organism-based
Pseudomonas aeruginosa [2] = assay: Antimicrobial activity against Pseudomonas aeruginosa harboring deltapvdF-deltapchA mutant assessed as inhibition of bacterial growth by measuring minimal inhibitory concentration incubated for 48 hrs in presence of iron-depleted CAA medium; format: functional
Pseudomonas aeruginosa [3] = assay: Antimicrobial activity against Pseudomonas aeruginosa harboring deltapvdF-deltapchA mutant assessed as inhibition of bacterial growth by measuring minimal inhibitory concentration incubated for 24 hrs in presence of iron-depleted CAA medium; format: functional
Pseudomonas aeruginosa [4] = assay: Antimicrobial activity against Pseudomonas aeruginosa harboring deltapvdF-deltapchA mutant assessed as increase in pfeA transcription level at 10 uM incubated for 8 hrs in presence of iron-depleted CAA medium by qRT-PCR analysis; format: functional, organism-based
In short: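 Cells grown in CAA medium for 8 h at 30 °C with vigorous shaking, with or without 10 μM compound; 2.5 x 10⁸ cells stabilized in two volumes RNAprotect; RNA processed per earlier protocol; RT-qPCR with primer efficiencies from serially diluted genomic DNA; double ΔCT analysis.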

## CC[C@H](C)[C@H](NC(=O)[C@H](CCSC)NC(=O)[C@@H](NC(=O)[C@H](C)NC(=O)CNC(=O)[C@H](CC(C)C)NC(=O)[C@H](CC(=O)O)NC(=O)[C@@H](NC(=O)[C@H](CO)NC(=O)[C@H](CO)NC(=O)[C@H](CC(=O)O)NC(=O)c1cccc(O)c1O)C(C)C)[C@@H](C)O)C(=O)N[C@H](C(=O)N[C@@H](CO)C(=O)N[C@@H](CC(N)=O)C(=O)N[C@@H](CCC(N)=O)C(=O)N[C@@H](CC(C)C)C(=O)NCC(=O)N[C@H](C(=O)N[C@H](C(=O)N[C@@H](CCCCN)C(N)=O)[C@@H](C)CC)[C@@H](C)O)[C@@H](C)O
Pseudomonas aeruginosa [1]
  Activity: inactive
Pseudomonas aeruginosa [2]
  MIC: > 64 µM
Pseudomonas aeruginosa [3]
  MIC: > 64 µM

## CC[C@H](C)[C@H](NC(=O)[C@@H](N)C(C)C)C(=O)N[C@@H](CCC(=O)O)C(=O)N[C@@H](CC(C)C)C(=O)NCC(=O)N[C@@H](CCC(=O)O)C(=O)N[C@@H](CCC(N)=O)C(=O)N[C@H](C(=O)N[C@H](C(=O)N[C@H](C(=O)N[C@@H](C)C(=O)N[C@H](C(=O)N[C@@H](C)C(=O)N[C@@H](CCC(N)=O)C(=O)N[C@@H](CCC(=O)O)C(=O)N[C@@H](CCC(=O)O)C(=O)N[C@H](C(=O)N[C@@H](CCCCN)C(=O)N[C@@H](CCC(N)=O)C(=O)N[C@@H](CCCCNC(=O)COCC(=O)NCCOCCOCCOCCOCCOCCOCCOCCOCCn1cc(CCCC(=O)Nc2c(CNC(=O)c3cccc(OC(C)=O)c3OC(C)=O)cc(CNC(=O)c3cccc(OC(C)=O)c3OC(C)=O)cc2CNC(=O)c2cccc(OC(C)=O)c2OC(C)=O)nn1)C(N)=O)[C@@H](C)O)[C@@H](C)O)C(C)C)C(C)C)[C@@H](C)O (H-VIELGEQTVVATAQEETKQK(X6)-NH2)
Pseudomonas aeruginosa [1]
  Activity: inactive
Pseudomonas aeruginosa [2]
  MIC: > 64 µM
Pseudomonas aeruginosa [3]
  MIC: > 64 µM

## H-DDLVQMSPSVK-NH2
Pseudomonas aeruginosa [1]
  Activity: inactive
Pseudomonas aeruginosa [4]
  Activity: inactive

## CC[C@H](C)[C@H](NC(=O)[C@@H](N)C(C)C)C(=O)N[C@@H](CCC(=O)O)C(=O)N[C@@H](CC(C)C)C(=O)NCC(=O)N[C@@H](CCC(=O)O)C(=O)N[C@@H](CCC(N)=O)C(=O)N[C@H](C(=O)N[C@H](C(=O)N[C@H](C(=O)N[C@@H](C)C(=O)N[C@H](C(=O)N[C@@H](C)C(=O)N[C@@H](CCC(N)=O)C(=O)N[C@@H](CCC(=O)O)C(=O)N[C@@H](CCC(=O)O)C(=O)N[C@H](C(=O)N[C@@H](CCCCN)C(=O)N[C@@H](CCC(N)=O)C(=O)N[C@@H](CCCCNC(=O)CCSSCCC(=O)NCCOCCOCCOCCOCCOCCn1cc(CCCC(=O)Nc2c(CNC(=O)c3cccc(O)c3O)cc(CNC(=O)c3cccc(O)c3O)cc2CNC(=O)c2cccc(O)c2O)nn1)C(N)=O)[C@@H](C)O)[C@@H](C)O)C(C)C)C(C)C)[C@@H](C)O (H-VIELGEQTVVATAQEETKQK(X5)-NH2)
Pseudomonas aeruginosa [1]
  Activity: inactive
Pseudomonas aeruginosa [2]
  MIC: > 64 µM
Pseudomonas aeruginosa [3]
  MIC: > 64 µM

## CC[C@H](C)[C@H](NC(=O)[C@H](CCSC)NC(=O)[C@@H](NC(=O)[C@H](C)NC(=O)CNC(=O)[C@H](CC(C)C)NC(=O)[C@H](CC(=O)O)NC(=O)[C@@H](NC(=O)[C@H](CO)NC(=O)[C@H](CO)NC(=O)[C@@H](N)CC(=O)O)C(C)C)[C@@H](C)O)C(=O)N[C@H](C(=O)N[C@@H](CO)C(=O)N[C@@H](CC(N)=O)C(=O)N[C@@H](CCC(N)=O)C(=O)N[C@@H](CC(C)C)C(=O)NCC(=O)N[C@H](C(=O)N[C@H](C(=O)N[C@@H](CCCCNC(=O)c1cccc(O)c1O)C(N)=O)[C@@H](C)CC)[C@@H](C)O)[C@@H](C)O (H-DSSVDLGATMITSNQLGTIK(Benzoyl(2,3-diOH))-NH2)
Pseudomonas aeruginosa [1]
  Activity: inactive
Pseudomonas aeruginosa [2]
  MIC: > 64 µM
Pseudomonas aeruginosa [3]
  MIC: > 64 µM

## CC[C@@H](C)[C@@H](NC(=O)[C@@H](CCSC)NC(=O)[C@H](NC(=O)[C@@H](C)NC(=O)CNC(=O)[C@@H](CC(C)C)NC(=O)[C@@H](CC(=O)O)NC(=O)[C@H](NC(=O)[C@@H](CO)NC(=O)[C@@H](CO)NC(=O)[C@@H](CC(=O)O)NC(=O)c1cccc(O)c1O)C(C)C)[C@H](C)O)C(=O)N[C@@H](C(=O)N[C@H](CO)C(=O)N[C@H](CC(N)=O)C(=O)N[C@H](CCC(N)=O)C(=O)N[C@H](CC(C)C)C(=O)NCC(=O)N[C@@H](C(=O)N[C@@H](C(=O)N[C@H](CCCCN)C(N)=O)[C@H](C)CC)[C@H](C)O)[C@@H](C)O
Pseudomonas aeruginosa [1]
  Activity: inactive
Pseudomonas aeruginosa [2]
  MIC: > 64 µM
Pseudomonas aeruginosa [3]
  MIC: > 64 µM

## CC[C@@H](C)[C@@H](NC(=O)[C@H](NC(=O)c1cccc(O)c1O)C(C)C)C(=O)N[C@H](CCC(=O)O)C(=O)N[C@H](CC(C)C)C(=O)NCC(=O)N[C@H](CCC(=O)O)C(=O)N[C@H](CCC(N)=O)C(=O)N[C@@H](C(=O)N[C@@H](C(=O)N[C@@H](C(=O)N[C@H](C)C(=O)N[C@@H](C(=O)N[C@H](C)C(=O)N[C@H](CCC(N)=O)C(=O)N[C@H](CCC(=O)O)C(=O)N[C@H](CCC(=O)O)C(=O)N[C@@H](C(=O)N[C@H](CCCCN)C(=O)N[C@H](CCC(N)=O)C(=O)N[C@H](CCCCN)C(N)=O)[C@H](C)O)[C@H](C)O)C(C)C)C(C)C)[C@H](C)O ({Benzoyl(2,3-diOH)}-[dV][dI][dE][dL]G[dE][dQ][dT][dV][dV][dA][dT][dA][dQ][dE][dE][dT][dK][dQ][dK]-NH2)
Pseudomonas aeruginosa [1]
  Activity: inactive
Pseudomonas aeruginosa [2]
  MIC: > 64 µM
Pseudomonas aeruginosa [3]
  MIC: > 64 µM

## CC[C@H](C)[C@H](NC(=O)[C@@H](N)C(C)C)C(=O)N[C@@H](CCC(=O)O)C(=O)N[C@@H](CC(C)C)C(=O)NCC(=O)N[C@@H](CCC(=O)O)C(=O)N[C@@H](CCC(N)=O)C(=O)N[C@H](C(=O)N[C@H](C(=O)N[C@H](C(=O)N[C@@H](C)C(=O)N[C@H](C(=O)N[C@@H](C)C(=O)N[C@@H](CCC(N)=O)C(=O)N[C@@H](CCC(=O)O)C(=O)N[C@@H](CCC(=O)O)C(=O)N[C@H](C(=O)N[C@@H](CCCCN)C(=O)N[C@@H](CCC(N)=O)C(=O)N[C@@H](CCCCNC(=O)c1cccc(O)c1O)C(N)=O)[C@@H](C)O)[C@@H](C)O)C(C)C)C(C)C)[C@@H](C)O (H-VIELGEQTVVATAQEETKQK(Benzoyl(2,3-diOH))-NH2)
Pseudomonas aeruginosa [1]
  Activity: inactive
Pseudomonas aeruginosa [2]
  MIC: > 64 µM
Pseudomonas aeruginosa [3]
  MIC: > 64 µM

## CC[C@H](C)[C@H](NC(=O)[C@@H](NC(=O)c1cccc(O)c1O)C(C)C)C(=O)N[C@@H](CCC(=O)O)C(=O)N[C@@H](CC(C)C)C(=O)NCC(=O)N[C@@H](CCC(=O)O)C(=O)N[C@@H](CCC(N)=O)C(=O)N[C@H](C(=O)N[C@H](C(=O)N[C@H](C(=O)N[C@@H](C)C(=O)N[C@H](C(=O)N[C@@H](C)C(=O)N[C@@H](CCC(N)=O)C(=O)N[C@@H](CCC(=O)O)C(=O)N[C@@H](CCC(=O)O)C(=O)N[C@H](C(=O)N[C@@H](CCCCN)C(=O)N[C@@H](CCC(N)=O)C(=O)N[C@@H](CCCCN)C(N)=O)[C@@H](C)O)[C@@H](C)O)C(C)C)C(C)C)[C@@H](C)O ({Benzoyl(2,3-diOH)}-VIELGEQTVVATAQEETKQK-NH2)
Pseudomonas aeruginosa [1]
  Activity: inactive
Pseudomonas aeruginosa [2]
  MIC: > 64 µM
Pseudomonas aeruginosa [3]
  MIC: > 64 µM

## CC[C@H](C)[C@H](NC(=O)[C@H](CCSC)NC(=O)[C@@H](NC(=O)[C@H](C)NC(=O)CNC(=O)[C@H](CC(C)C)NC(=O)[C@H](CC(=O)O)NC(=O)[C@@H](NC(=O)COCC(=O)NCCOCCOCCOCCOCCOCCOCCOCCOCCn1cc(CCCC(=O)Nc2c(CNC(=O)c3cccc(O)c3O)cc(CNC(=O)c3cccc(O)c3O)cc2CNC(=O)c2cccc(O)c2O)nn1)C(C)C)[C@@H](C)O)C(=O)N[C@H](C(=O)N[C@@H](CO)C(=O)N[C@@H](CC(N)=O)C(=O)N[C@@H](CCCCN)C(N)=O)[C@@H](C)O (X1-VDLGATMITSNK-NH2)
Pseudomonas aeruginosa [1]
  Activity: inactive
Pseudomonas aeruginosa [2]
  MIC: > 64 µM
Pseudomonas aeruginosa [3]
  MIC: > 64 µM

## H-GEQTVVATAQK-NH2
Pseudomonas aeruginosa [1]
  Activity: inactive
Pseudomonas aeruginosa [4]
  Activity: inactive

## CSCC[C@H](NC(=O)[C@H](CCC(N)=O)NC(=O)[C@@H](NC(=O)[C@H](CC(C)C)NC(=O)[C@H](CC(=O)O)NC(=O)[C@H](CC(=O)O)NC(=O)COCC(=O)NCCOCCOCCOCCOCCOCCOCCOCCOCCn1cc(CCCC(=O)Nc2c(CNC(=O)c3cccc(O)c3O)cc(CNC(=O)c3cccc(O)c3O)cc2CNC(=O)c2cccc(O)c2O)nn1)C(C)C)C(=O)N[C@@H](CO)C(=O)N1CCC[C@H]1C(=O)N[C@@H](CO)C(=O)N[C@H](C(=O)N[C@@H](CCCCN)C(N)=O)C(C)C (X1-DDLVQMSPSVK-NH2)
Pseudomonas aeruginosa [1]
  Activity: inactive
Pseudomonas aeruginosa [2]
  MIC: > 64 µM
Pseudomonas aeruginosa [3]
  MIC: > 64 µM

## CN[C@@H]1[C@@H](O)[C@@H](O[C@@H]2[C@@H](O)[C@H](O[C@H]3O[C@H](C(C)N)CC[C@H]3N)[C@@H](N)C[C@H]2N)OC[C@]1(C)O (some centres not stated) [GENTAMICIN C2]
Pseudomonas aeruginosa [1]
  Activity: inactive
Pseudomonas aeruginosa [2]
  MIC: 4 µM
Pseudomonas aeruginosa [3]
  MIC: 1 µM

## CC(C)[C@H](NC(=O)[C@@H](NC(=O)[C@@H](NC(=O)[C@H](CCC(N)=O)NC(=O)[C@H](CCC(=O)O)NC(=O)COCC(=O)NCCOCCOCCOCCOCCOCCOCCOCCOCCn1cc(CCCC(=O)Nc2c(CNC(=O)c3cccc(O)c3O)cc(CNC(=O)c3cccc(O)c3O)cc2CNC(=O)c2cccc(O)c2O)nn1)[C@@H](C)O)C(C)C)C(=O)N[C@@H](C)C(=O)N[C@H](C(=O)N[C@@H](C)C(=O)N[C@@H](CCC(N)=O)C(=O)N[C@@H](CCCCN)C(N)=O)[C@@H](C)O (X1-EQTVVATAQK-NH2)
Pseudomonas aeruginosa [1]
  Activity: inactive
Pseudomonas aeruginosa [2]
  MIC: > 64 µM
Pseudomonas aeruginosa [3]
  MIC: > 64 µM

## H-VDLGATMITSNK-NH2
Pseudomonas aeruginosa [1]
  Activity: inactive
Pseudomonas aeruginosa [4]
  Activity: inactive
